Bioassay records: PubChem BioAssay, several laboratories
An excerpt weighted towards active compounds, which were near 5.3% of everything screened.
Calb FLC: C. albicans growth modulation with fluconazole; growth inhibition, % (concentration not given with the values); AID 1979; 0.57% of 300,000 active; C. albicans CaCi-2 (fluconazole-resistant clinical isolate) + fluconazole, Alamar Blue growth, 48 h;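 active means growth inhibition above about 58% in most replicates, limit read from the data, passing the limit was not always enough; inconclusive means exactly half the replicates above a set limit; inactive means most replicates below a set limit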;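 further: all wells also contain fluconazole at 8 µg/ml as a sub-toxic cotreatment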
Beta apoptosis: beta cell apoptosis inhibition; 0.8% of 300,000 active; protection from apoptosis, % (test concentration not listed); INS-1E cytokine-induced death, ATP luminescence, 48 h; percent of positive-control rescue, neutral wells zero; AID 435005;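 active means Every replicate reaches about 75%, or at least half do and their mean reaches it too, limit read from the data; inconclusive means At least half of replicates reach the limit but their mean does not; inactive means Under half of replicates reach the limit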;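 further: higher means more ATP so stronger rescue from cytokine killing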
NLRP3 yeast inh: NALP3 inhibition in yeast; Yeast reconstituted NLRP3/ASC/caspase-1, beta-gal luminescence, 24 h; inhibition, % at 10 µM; 0.39% of 330,000 active;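 active means inhibition of 50% or more; inactive means inhibition below 50%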
CSC inhib: blocks cancer stem cells; inhibition, % at 7.5 µM; cancer stem cell-like cells viability, luminescence; 1.1% of 300,000 active; in the data active means inhibition above about 75%; inconclusive means no clear call, values can overlap the other calls; tested in HMLE shEcad cells
Mdm2 MdmX PPI: disrupts the human Mdm2-MdmX interaction; O15151+Q00987; SaOS-2 split-luciferase Mdm2/MdmX complementation, luminescence; inhibition, % at 8 µM; 3% of 330,000 active;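 active means inhibition of at least 50% at 8 µM in the primary screen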
T cruzi repl: T. cruzi replication inhibition. 1.4% of 300,000 active. T. cruzi beta-gal in NIH3T3, luminescence, 90 h. inhibition, % (test concentration not listed). AID 1885;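 active means mean inhibition across valid replicates above about 55%, limit read from the data; inconclusive means mean below that limit but half or more replicates reach it; inactive means mean below it, under half of replicates reach it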;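 further: signal also drops with host cell toxicity which is not excluded here; higher percent means less beta-gal luminescence so fewer parasites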
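System: Mouse NIH/3T3 fibroblasts infected with β-gal-expressing T. cruzi Tulahuen C4 | Quantity: NIH/3T3 cells, 5,000 per well | Reagent: 5000 reporter trypomastigotes per well | Dosing: Compound pinned at 50 nL/well, DMSO | Schedule: 3 h host attachment, then at least 90 h co-culture | Detection: GalScreen luminescence, 60 min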
Mdm2-MdmX conf: confirmation of human Mdm2/MdmX interaction inhibitors. shares compounds with Mdm2 MdmX PPI. inhibition, % at 8 µM. 55% of 10,000 active. AID 489028. Mdm2-MdmX binding, luminescent assay; in the data active means inhibition above about 40%
Full FLuc ctr: inhibits full-length luciferase, flagging false Mdm2/MdmX hits | shares compounds with Mdm2 MdmX PPI | SaOS-2 full-length luciferase counterscreen, luminescence | inhibition, % at 8 µM | 77% of 6,200 active | AID 504607;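 active means mean inhibition at 8 µM reaching about 37%, which flags the compound as non-specific, limit read from the data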;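 further: p53-null SaOS-2 cells with luciferase driven by a doxycycline-inducible promoter; compound on cells about two nights before reading with doxycycline added after day one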
Of the large screens only hits and unclear results are named; the others gave an inactive call (follow-up assays come after a bar, where shown).

CCCCN(C(=O)NC(=O)C1=C(N2CCOCC2)/C(=C/c2ccccc2)CC1)S(C)(=O)=O	none
C#CCNC(=O)C1=C[C@@H](c2cn(C(C)=O)c3ccccc23)C[C@@H](OCCCCO)O1	none
COc1ccc(-n2nc3c(N4CCC(C(=O)NCC(C)c5ccccc5)CC4)nnc(C)c3c2C)cc1 (centres undefined)	Mdm2 MdmX PPI 70 | Mdm2-MdmX conf inactive
CCCn1c(=O)c(C(=O)NCc2ccccn2)c(O)c2ccccc21	Mdm2 MdmX PPI 63 (no result: Calb FLC, T cruzi repl) | Mdm2-MdmX conf inactive
Cc1ccc2cc(CN(CC3CCCO3)S(=O)(=O)c3c(C)ccc4nsnc34)c(=O)[nH]c2c1 (centres undefined)	none
Cc1ccc2occ(/C=N/NC(=O)c3ccccc3O)c(=O)c2c1	Calb FLC 79, Mdm2 MdmX PPI 81 | Mdm2-MdmX conf 66 | Full FLuc ctr 46
CCOC(=O)C1=C(C)n2c(s/c(=C/c3cccc([N+](=O)[O-])c3)c2=O)=NC1c1ccc(O)c(OC)c1 (centres undefined)	Mdm2 MdmX PPI 82, T cruzi repl 70 | Mdm2-MdmX conf 77 | Full FLuc ctr inactive
COc1ccccc1C1c2[nH]c3ccccc3c2C[C@H]2C(=O)N(C3CCN(Cc4ccccc4)CC3)CC(=O)N12 (some centres undefined)	Mdm2 MdmX PPI 54 | Mdm2-MdmX conf inactive | Full FLuc ctr 90
COc1ccc(C(=O)O/N=C(\N)c2ccccc2)c(OC)c1	Mdm2 MdmX PPI 92.9 (no result: Calb FLC) | Mdm2-MdmX conf 77.2 | Full FLuc ctr 164.2
O=[N+]([O-])c1cc(S(=O)(=O)C(F)(F)F)ccc1Sc1nc2ccccc2[nH]1	CSC inhib 113, Mdm2 MdmX PPI 57 | Mdm2-MdmX conf inactive
CC(=O)c1ccc(Nc2nc3ccccc3nc2NS(=O)(=O)c2cccs2)cc1	Mdm2 MdmX PPI 59.7 | Mdm2-MdmX conf inactive
Cc1ccc(CNC(=O)C2CCN(S(=O)(=O)c3ccc4c(c3)CC(C)N4C(=O)C3CC3)CC2)cc1 (centres undefined)	none (no result: Beta apoptosis)
COC(=O)c1cc(OC(=O)c2ccc(=O)[nH]c2)cc(C(=O)OC)c1	none
COCCCNc1c2c3c(cccc3[nH]c1=O)C(=O)c1ccccc1-2	Mdm2 MdmX PPI 57 (no result: Calb FLC, T cruzi repl) | Mdm2-MdmX conf 58 | Full FLuc ctr 86
O=C(c1ccco1)N1CCN(C(=O)c2ccc(-c3ccc(Cl)cc3)o2)CC1	none (no result: Calb FLC, CSC inhib, T cruzi repl)
Cc1nc2ccccc2nc1N1CCOCC1	none
Cc1ncc(CO)c(/C=N/NC(=O)c2cc3c(s2)CCCC3)c1O	Beta apoptosis 88, Mdm2 MdmX PPI 58 | Mdm2-MdmX conf 42 | Full FLuc ctr 51
CC(C)Cc1ccc(C(C)C(N)=NCCc2ccccc2)cc1 (centres undefined)	Mdm2 MdmX PPI 81.5 | Mdm2-MdmX conf 71.9 | Full FLuc ctr 48.3
Cc1cccc(/N=C/c2ccccn2)n1	none
Cc1coc2c1C(=O)C(=O)c1c-2ccc2c1CCCC2(C)C	Mdm2 MdmX PPI 53 | Mdm2-MdmX conf inactive
CC1=C(C(=O)OCc2ccc3c(c2)OCO3)C(c2ccc(F)cc2)NC(=O)N1 (centres undefined)	Mdm2 MdmX PPI 91 | Mdm2-MdmX conf 92 | Full FLuc ctr 49
COc1cc(C2c3c(n[nH]c3C)C(=O)N2c2ccc(Br)cc2)ccc1O (centres undefined)	Mdm2 MdmX PPI 55.9 | Mdm2-MdmX conf inactive
Cc1ccc(O)c(C(=O)c2cc(C#N)c(=O)n(-c3nccs3)c2)c1	Mdm2 MdmX PPI 55 | Mdm2-MdmX conf inactive
Cc1cc(C(=O)c2ccc(Cl)cc2)c(NC(=O)CCl)s1	Mdm2 MdmX PPI 67 | Mdm2-MdmX conf inactive
CCOc1ccc(C2=Nn3cnnc3SC2)cc1	none
COc1ccc(/C(N)=N/OC(=O)CCC2CCCC2)cc1OC	none
Cc1cccc(C)c1NC(=O)c1nc(S(=O)(=O)Cc2ccccc2)ncc1Cl	Mdm2 MdmX PPI 68 (no result: Beta apoptosis, CSC inhib) | Mdm2-MdmX conf 98 | Full FLuc ctr inactive
N#C/C(=C/c1ccc(F)cc1)c1nnc(NC(=O)c2ccccc2)s1	Mdm2 MdmX PPI 74 | Mdm2-MdmX conf inactive
CCCCCCn1nc(C(=O)Nc2nc3c(s2)CCCC3)c2ccccc2c1=O	none
CC1CCC(NC(=O)c2cc3ccccc3cc2O)CC1 (centres undefined)	none (no result: Calb FLC, CSC inhib, T cruzi repl)
